Assay results reported in ChEMBL document CHEMBL1146375, “Synthetic studies on novel benzimidazolopeptides with antimicrobial, cytotoxic and anthelmintic potential” (2007).
Converted amounts (≈) assume the structure as drawn.

tested on: Bacillus subtilis; test: Antibacterial activity against Bacillus subtilis NCIM 2063 after 18 hrs by disc diffusion method; format: functional; details: not given
Procedure, shortened: (§1)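 Modified Kirby-Bauer disc diffusion. Plates inoculated with spore suspension (about 6 × 10⁴ spores mL^-1). Sterile 6 mm paper discs carried test samples at 10 mg mL^-1; ciprofloxacin disc as reference, DMF disc as negative control. Plates held 18 h at 37 °C. Inhibition zone diameters (mm) averaged over triplicate sets.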

SMILES	inhibition zone (IZ) [mm]
COC(=O)[C@H](Cc1c[nH]c2ccccc12)NC(=O)c1cc(I)c(-c2nc3cc(C)c(C)cc3[nH]2)c(I)c1	16
COC(=O)[C@H](CCCNC(=N)N[N+](=O)[O-])NC(=O)c1ccc(-c2nc3cc(C)c(C)cc3[nH]2)cc1	14

tested on: Staphylococcus aureus; test: Antibacterial activity against Staphylococcus aureus NCIM 2079 after 18 hrs by disc diffusion method; format: functional; details: not given; procedure, shortened: as §1

SMILES	inhibition zone (IZ) [mm]
COC(=O)[C@H](Cc1c[nH]c2ccccc12)NC(=O)c1cc(I)c(-c2nc3cc(C)c(C)cc3[nH]2)c(I)c1	12
COC(=O)[C@H](CCCNC(=N)N[N+](=O)[O-])NC(=O)c1ccc(-c2nc3cc(C)c(C)cc3[nH]2)cc1	9

tested on: Pseudomonas aeruginosa; test: Antibacterial activity against Pseudomonas aeruginosa NCIM 2034 after 18 hrs by disc diffusion method; format: functional; details: not given; procedure, shortened: as §1

SMILES	inhibition zone (IZ) [mm]
COC(=O)[C@H](Cc1c[nH]c2ccccc12)NC(=O)c1cc(I)c(-c2nc3cc(C)c(C)cc3[nH]2)c(I)c1	25
COC(=O)[C@H](CCCNC(=N)N[N+](=O)[O-])NC(=O)c1ccc(-c2nc3cc(C)c(C)cc3[nH]2)cc1	23

tested on: Escherichia coli; test: Antibacterial activity against Escherichia coli NCIM 2065 after 18 hrs by disc diffusion method; format: functional; details: not given; procedure, shortened: as §1

SMILES	inhibition zone (IZ) [mm]
COC(=O)[C@H](Cc1c[nH]c2ccccc12)NC(=O)c1cc(I)c(-c2nc3cc(C)c(C)cc3[nH]2)c(I)c1	19
COC(=O)[C@H](CCCNC(=N)N[N+](=O)[O-])NC(=O)c1ccc(-c2nc3cc(C)c(C)cc3[nH]2)cc1	17

tested on: Candida albicans; test: Antifungal activity against Candida albicans MUCC 29 after 48 hrs by disc diffusion method; format: functional; details: not given
Procedure, shortened: (§2)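 Agar well diffusion on plates inoculated with spore suspension in normal saline from cultures on Sabouraud's broth. Wells punched and loaded with test samples or griseofulvin at 10 mg mL^-1, with DMSO as negative control. Incubated 48 h at 37 °C.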

SMILES	inhibition zone (IZ) [mm]
COC(=O)[C@H](Cc1c[nH]c2ccccc12)NC(=O)c1cc(I)c(-c2nc3cc(C)c(C)cc3[nH]2)c(I)c1	18
COC(=O)[C@H](CCCNC(=N)N[N+](=O)[O-])NC(=O)c1ccc(-c2nc3cc(C)c(C)cc3[nH]2)cc1	15

tested on: Microsporum audouinii; test: Antifungal activity against Microsporum audouinii MUCC 545 after 48 hrs by disc diffusion method; format: functional; details: not given; procedure, shortened: as §2

SMILES	inhibition zone (IZ) [mm]
COC(=O)[C@H](Cc1c[nH]c2ccccc12)NC(=O)c1cc(I)c(-c2nc3cc(C)c(C)cc3[nH]2)c(I)c1	9
COC(=O)[C@H](CCCNC(=N)N[N+](=O)[O-])NC(=O)c1ccc(-c2nc3cc(C)c(C)cc3[nH]2)cc1	8

tested on: Trichophyton benhamiae; test: Antifungal activity against Trichophyton mentagrophytes MUCC 665 after 48 hrs by disc diffusion method; format: functional, Arthroderma benhamiae; details: not given; procedure, shortened: as §2

SMILES	inhibition zone (IZ) [mm]
COC(=O)[C@H](Cc1c[nH]c2ccccc12)NC(=O)c1cc(I)c(-c2nc3cc(C)c(C)cc3[nH]2)c(I)c1	12
COC(=O)[C@H](CCCNC(=N)N[N+](=O)[O-])NC(=O)c1ccc(-c2nc3cc(C)c(C)cc3[nH]2)cc1	12

tested on: Aspergillus niger; test: Antifungal activity against Aspergillus niger MUCC 177 after 48 hrs by disc diffusion method; format: functional; details: not given; procedure, shortened: as §2

SMILES	inhibition zone (IZ) [mm]
COC(=O)[C@H](Cc1c[nH]c2ccccc12)NC(=O)c1cc(I)c(-c2nc3cc(C)c(C)cc3[nH]2)c(I)c1	19
COC(=O)[C@H](CCCNC(=N)N[N+](=O)[O-])NC(=O)c1ccc(-c2nc3cc(C)c(C)cc3[nH]2)cc1	15

tested on: Bacillus subtilis; test: Antibacterial activity against Bacillus subtilis NCIM 2063 after 18 hrs by tube dilution method; format: functional; details: NCIM 2063, 18 h
Procedure, shortened: (§3)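 Tube dilution MIC. Stock diluted in sterile broth to seven concentrations from 200 to 3.1 […]. Each tube inoculated with one loopful of test bacterium and incubated 18 h at 37 °C. MIC read from presence or absence of growth.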

SMILES	MIC [µg/mL]
COC(=O)[C@H](Cc1c[nH]c2ccccc12)NC(=O)c1cc(I)c(-c2nc3cc(C)c(C)cc3[nH]2)c(I)c1	6 (≈ 8.35 µM)
COC(=O)[C@H](CCCNC(=N)N[N+](=O)[O-])NC(=O)c1ccc(-c2nc3cc(C)c(C)cc3[nH]2)cc1	12.5 (≈ 26 µM)

tested on: Staphylococcus aureus; test: Antibacterial activity against Staphylococcus aureus NCIM 2079 after 18 hrs by tube dilution method; format: functional; details: NCIM 2079, 18 h; procedure, shortened: as §3

SMILES	MIC [µg/mL]
COC(=O)[C@H](Cc1c[nH]c2ccccc12)NC(=O)c1cc(I)c(-c2nc3cc(C)c(C)cc3[nH]2)c(I)c1	12.5 (≈ 17.4 µM)
COC(=O)[C@H](CCCNC(=N)N[N+](=O)[O-])NC(=O)c1ccc(-c2nc3cc(C)c(C)cc3[nH]2)cc1	25 (≈ 51.9 µM)

tested on: Pseudomonas aeruginosa; test: Antibacterial activity against Pseudomonas aeruginosa NCIM 2034 after 18 hrs by tube dilution method; format: functional; details: NCIM 2034, 18 h; procedure, shortened: as §3

SMILES	MIC [µg/mL]
COC(=O)[C@H](Cc1c[nH]c2ccccc12)NC(=O)c1cc(I)c(-c2nc3cc(C)c(C)cc3[nH]2)c(I)c1	6 (≈ 8.35 µM)
COC(=O)[C@H](CCCNC(=N)N[N+](=O)[O-])NC(=O)c1ccc(-c2nc3cc(C)c(C)cc3[nH]2)cc1	6 (≈ 12.5 µM)

tested on: Escherichia coli; test: Antibacterial activity against Escherichia coli NCIM 2065 after 18 hrs by tube dilution method; format: functional; details: NCIM 2065, 18 h

SMILES	MIC [µg/mL]
COC(=O)[C@H](Cc1c[nH]c2ccccc12)NC(=O)c1cc(I)c(-c2nc3cc(C)c(C)cc3[nH]2)c(I)c1	12.5 (≈ 17.4 µM)
COC(=O)[C@H](CCCNC(=N)N[N+](=O)[O-])NC(=O)c1ccc(-c2nc3cc(C)c(C)cc3[nH]2)cc1	12.5 (≈ 26 µM)

tested on: Candida albicans; test: Antifungal activity against Candida albicans MUCC 29 after 48 hrs by tube dilution method; format: functional; details: not given
Procedure, shortened: (§4)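 Tube dilution MIC as for bacteria (seven concentrations, 200–3.1 […]), with DMSO in place of DMF. Tubes inoculated with fungal culture and incubated 48 h at 37 °C. MIC read from presence or absence of growth.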

SMILES	MIC [µg/mL]
COC(=O)[C@H](Cc1c[nH]c2ccccc12)NC(=O)c1cc(I)c(-c2nc3cc(C)c(C)cc3[nH]2)c(I)c1	6 (≈ 8.35 µM)
COC(=O)[C@H](CCCNC(=N)N[N+](=O)[O-])NC(=O)c1ccc(-c2nc3cc(C)c(C)cc3[nH]2)cc1	12.5 (≈ 26 µM)

tested on: Microsporum audouinii; test: Antifungal activity against Microsporum audouinii MUCC 545 after 48 hrs by tube dilution method; format: functional; details: not given; procedure, shortened: as §4

SMILES	MIC [µg/mL]
COC(=O)[C@H](Cc1c[nH]c2ccccc12)NC(=O)c1cc(I)c(-c2nc3cc(C)c(C)cc3[nH]2)c(I)c1	12.5 (≈ 17.4 µM)
COC(=O)[C@H](CCCNC(=N)N[N+](=O)[O-])NC(=O)c1ccc(-c2nc3cc(C)c(C)cc3[nH]2)cc1	12.5 (≈ 26 µM)

tested on: Trichophyton benhamiae; test: Antifungal activity against Trichophyton mentagrophytes MUCC 665 after 48 hrs by tube dilution method; format: functional, Arthroderma benhamiae; details: not given; procedure, shortened: as §4

SMILES	MIC [µg/mL]
COC(=O)[C@H](Cc1c[nH]c2ccccc12)NC(=O)c1cc(I)c(-c2nc3cc(C)c(C)cc3[nH]2)c(I)c1	6 (≈ 8.35 µM)
COC(=O)[C@H](CCCNC(=N)N[N+](=O)[O-])NC(=O)c1ccc(-c2nc3cc(C)c(C)cc3[nH]2)cc1	12.5 (≈ 26 µM)

tested on: Eudrilus; test: Anthelmintic activity against Eudrilus sp. assessed as mean paralyzing time; format: functional; details: not given
Procedure, shortened: (§5)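 Earthworms exposed to test suspensions at 2 mg mL^-1 (0.2% w/v), made by triturating compound with Tween 80 (0.5%) and distilled water, then mechanically stirred 30 min. Mebendazole suspension prepared alike as reference. Paralysis and death times recorded; death confirmed by no movement in 50 °C water. Means from triplicate sets.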

SMILES	Time [min]
COC(=O)[C@H](Cc1c[nH]c2ccccc12)NC(=O)c1cc(I)c(-c2nc3cc(C)c(C)cc3[nH]2)c(I)c1	13.5
COC(=O)[C@H](CCCNC(=N)N[N+](=O)[O-])NC(=O)c1ccc(-c2nc3cc(C)c(C)cc3[nH]2)cc1	18.67

tested on: Eudrilus; test: Anthelmintic activity against Eudrilus sp. assessed as mean death time; format: functional; details: not given
Procedure, shortened: (§6)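 Earthworms exposed to test suspensions at 2 mg mL−1, prepared by triturating compound with Tween 80 (0.5%) and distilled water, stirring 30 min, then diluting to 0.2% w/v. Mebendazole suspension was made the same way. Death was confirmed by moving worms into 50 °C warm water and looking for movement. Mean death time (min) taken from triplicate sets.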

SMILES	Time [min]
COC(=O)[C@H](Cc1c[nH]c2ccccc12)NC(=O)c1cc(I)c(-c2nc3cc(C)c(C)cc3[nH]2)c(I)c1	24.02
COC(=O)[C@H](CCCNC(=N)N[N+](=O)[O-])NC(=O)c1ccc(-c2nc3cc(C)c(C)cc3[nH]2)cc1	28.21

tested on: not listed separately; test: Anthelmintic activity against Megascoplex konkanensis ICARBC 211 assessed as mean paralyzing time; format: functional; details: not given; procedure, shortened: as §5

SMILES	TIME [h]
COC(=O)[C@H](Cc1c[nH]c2ccccc12)NC(=O)c1cc(I)c(-c2nc3cc(C)c(C)cc3[nH]2)c(I)c1	0.217
COC(=O)[C@H](CCCNC(=N)N[N+](=O)[O-])NC(=O)c1ccc(-c2nc3cc(C)c(C)cc3[nH]2)cc1	0.309

tested on: not listed separately; test: Anthelmintic activity against Megascoplex konkanensis ICARBC 211 assessed as mean death time; format: functional; details: not given; procedure, shortened: as §5

SMILES	TIME [h]
COC(=O)[C@H](Cc1c[nH]c2ccccc12)NC(=O)c1cc(I)c(-c2nc3cc(C)c(C)cc3[nH]2)c(I)c1	0.371
COC(=O)[C@H](CCCNC(=N)N[N+](=O)[O-])NC(=O)c1ccc(-c2nc3cc(C)c(C)cc3[nH]2)cc1	0.443

tested on: Pontoscolex corethrurus; test: Anthelmintic activity against Pontoscolex corethrurus ICARBC 408 assessed as mean paralyzing time; format: functional; details: not given; procedure, shortened: as §5

SMILES	Time [min]
COC(=O)[C@H](Cc1c[nH]c2ccccc12)NC(=O)c1cc(I)c(-c2nc3cc(C)c(C)cc3[nH]2)c(I)c1	17.1
COC(=O)[C@H](CCCNC(=N)N[N+](=O)[O-])NC(=O)c1ccc(-c2nc3cc(C)c(C)cc3[nH]2)cc1	21.65

tested on: Pontoscolex corethrurus; test: Anthelmintic activity against Pontoscolex corethrurus ICARBC 408 assessed as mean death time; format: functional; details: not given; procedure, shortened: as §6

SMILES	Time [min]
COC(=O)[C@H](Cc1c[nH]c2ccccc12)NC(=O)c1cc(I)c(-c2nc3cc(C)c(C)cc3[nH]2)c(I)c1	29.29
COC(=O)[C@H](CCCNC(=N)N[N+](=O)[O-])NC(=O)c1ccc(-c2nc3cc(C)c(C)cc3[nH]2)cc1	35.22
